Experimental findings from article PMC5532717 (ACS Central Science, 2017) are described below.

The assay deals with T1, GBA2 (Homo sapiens, UniProt Q9HCG7).
T1 sequence (Q9HCG7 1-927): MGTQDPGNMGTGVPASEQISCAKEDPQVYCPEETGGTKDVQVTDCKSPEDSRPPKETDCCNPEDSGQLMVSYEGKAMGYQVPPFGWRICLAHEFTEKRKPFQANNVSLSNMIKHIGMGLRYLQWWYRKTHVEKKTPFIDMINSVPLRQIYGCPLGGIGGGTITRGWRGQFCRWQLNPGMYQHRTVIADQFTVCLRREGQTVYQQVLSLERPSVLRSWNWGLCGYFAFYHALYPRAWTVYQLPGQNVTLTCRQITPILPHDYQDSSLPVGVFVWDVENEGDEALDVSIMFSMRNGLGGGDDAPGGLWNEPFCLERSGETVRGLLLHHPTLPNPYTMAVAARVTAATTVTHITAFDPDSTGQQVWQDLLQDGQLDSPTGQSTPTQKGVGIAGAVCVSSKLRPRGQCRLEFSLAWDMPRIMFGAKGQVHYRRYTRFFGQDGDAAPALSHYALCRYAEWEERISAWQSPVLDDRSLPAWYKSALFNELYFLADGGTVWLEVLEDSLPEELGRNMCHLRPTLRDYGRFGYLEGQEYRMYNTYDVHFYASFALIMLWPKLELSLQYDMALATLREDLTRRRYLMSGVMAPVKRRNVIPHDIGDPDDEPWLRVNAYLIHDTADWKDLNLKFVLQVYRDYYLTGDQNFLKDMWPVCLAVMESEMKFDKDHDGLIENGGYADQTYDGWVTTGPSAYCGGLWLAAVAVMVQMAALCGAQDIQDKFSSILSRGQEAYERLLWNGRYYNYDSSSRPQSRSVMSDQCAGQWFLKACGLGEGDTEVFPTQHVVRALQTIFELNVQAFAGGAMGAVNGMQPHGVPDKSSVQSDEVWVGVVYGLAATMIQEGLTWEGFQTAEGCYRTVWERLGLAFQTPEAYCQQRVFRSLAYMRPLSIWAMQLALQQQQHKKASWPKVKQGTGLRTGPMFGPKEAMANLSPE
Briefly: In vitro apparent IC50, GBA2 overexpressing HEK293T lysate, 4-MU-β-Glc. Format: biochemical. A digest of the protocol:
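The enzyme source was GBA2-overexpressing HEK293T lysate or recombinant human GAA. It was preincubated 30 min at 37 °C with a range of test compound concentrations, then transferred into 4-MU glucoside substrate mixture to measure residual activity. Quenched with 1 M NaOH–glycine pH 10.3; 4-MU fluorescence at λex 366/λem 445 nm. Apparent IC50 is the mean of three technical replicates.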

Molecules are shown by their SMILES. Some results are limits rather than exact numbers.

By IC50 is commonly meant the midpoint of a concentration-inhibition curve. For the compound `O=S1(=O)O[C@@H]2[C@H](O)[C@@H](O)[C@H](O)[C@@H](CO)[C@@H]2O1` [Compound 5, 1,6-epi-cyclophellitol cyclosulfate], the IC50 was above 100 µM.
